This is an account of results in ChEMBL document CHEMBL2040721, “Potent direct inhibitors of factor Xa based on the tetrahydroisoquinoline scaffold” (Eur J Med Chem, 2012).

Structures are written as SMILES. Some results are limits rather than exact numbers.

For experiment [1], the target named is Coagulation factor X (Homo sapiens, UniProt P00742). Nature of the experiment: Inhibition of human factor 10a using chromogenic spectrozyme F10a as substrate after 10 mins by spectrophotometry. In a few lines: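 Human plasma FXa pre-incubated 10 min at 37 °C with inhibitor (twelve concentrations, 0.015–500 μM in well) in pH 7.4 buffer, then Spectrozyme FXa added. Initial rate of A405 rise gives residual activity relative to no-inhibitor control. Duplicate or triplicate; logistic fit gives IC50, efficacy and Hill slope. Organic solvent held constant, <2.5% v/v.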
Chain of Coagulation factor X (P00742 41-179 limits assumed): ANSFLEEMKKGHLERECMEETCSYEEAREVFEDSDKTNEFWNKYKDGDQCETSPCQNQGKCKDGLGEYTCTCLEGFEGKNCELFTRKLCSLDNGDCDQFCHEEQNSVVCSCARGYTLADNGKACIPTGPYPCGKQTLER
Chain of Coagulation factor X (P00742 235-488 limits assumed): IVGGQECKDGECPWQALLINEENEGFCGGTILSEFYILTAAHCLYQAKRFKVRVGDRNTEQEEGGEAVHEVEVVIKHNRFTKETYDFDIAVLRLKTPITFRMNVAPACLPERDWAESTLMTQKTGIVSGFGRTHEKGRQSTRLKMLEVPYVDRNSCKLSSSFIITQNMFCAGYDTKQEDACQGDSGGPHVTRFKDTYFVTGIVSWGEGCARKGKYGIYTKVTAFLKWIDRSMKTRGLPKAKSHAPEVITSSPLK

In experiment [2] the test system is Plasma. The experiment can be described thus: Anticoagulant activity in human plasma assessed as concentration required to double the activated […] time incubated for 4 mins prior to CaCl2-challenge by fibrometry. The format is functional.
Experiment [3] concerns Plasma. The experiment can be described thus: Anticoagulant activity in human plasma assessed as concentration required to double the prothrombin time incubated for 30 s prior to thromboplastin addition by fibrometry.

`O=C(Nc1ccc(N2CCCCC2=O)cc1)[C@@H]1Cc2ccccc2CN1C(=O)c1ccc(C(F)(F)F)cc1`: 13.3 µM corresponded to half-maximal inhibition in experiment [1] (IC50). As for `CN(C(=O)[C@@H]1Cc2ccccc2CN1C(=O)c1ccc(Cl)cc1)c1ccc(N2CCCCC2=O)cc1`, half-maximal inhibition in experiment [1] (IC50) required 197 µM. With `COc1ccc(CC(=O)N2Cc3ccccc3C[C@H]2C(=O)N(C)c2ccc(N3CCCCC3=O)cc2)cc1`, in experiment [1], half-maximal inhibition (IC50) was put at 34 µM. On to `CN(C(=O)[C@@H]1Cc2ccccc2CN1C(=O)Cc1ccc(Cl)cc1Cl)c1ccc(N2CCCCC2=O)cc1`, for which, in experiment [1], the half-inhibitory concentration (IC50) (usually the midpoint of a concentration-inhibition curve) came to 1.3 µM. Moreover, the 2aPTT in experiment [2] was 260 µM. The 2PT in experiment [3] turned out to be 219 µM.

Regarding `CCN(C(=O)[C@@H]1Cc2ccccc2CN1C(=O)Cc1ccc(Cl)cc1)c1ccc(N2CCOCC2=O)cc1`, in experiment [1], the IC50 was 1.6 µM.

As to `O=C(Nc1ccc(N2CCCCC2)cc1)[C@@H]1Cc2ccccc2CN1C(=O)OCc1ccccc1`, in experiment [1], the IC50 is greater than 500 µM. Still for that read-out and setting: for `CN(C(=O)[C@@H]1Cc2ccccc2CN1C(=O)OCc1ccccc1)c1ccc(N2CCCCC2=O)cc1` the value was 16.4 µM; for `O=C(Nc1ccc(Cl)cc1)[C@@H]1Cc2ccccc2CN1C(=O)OCc1ccccc1`, greater than 500 µM. In turn, `O=C(Nc1ccc(N2CCOCC2=O)cc1)[C@@H]1Cc2ccccc2CN1C(=O)c1ccc(CCl)cc1` gave an IC50 in experiment [1] of 2.9 µM. Moreover, the 2aPTT in experiment [2] came to 614 µM. For the same compound, the 2PT in experiment [3] is 645 µM. The compound `CN(C(=O)[C@@H]1Cc2ccccc2CN1C(=O)Cc1ccc(C(F)(F)F)cc1)c1ccc(N2CCCCC2=O)cc1` registered an IC50 in experiment [1] of 335 µM.

In turn, `CN(C(=O)[C@@H]1Cc2ccccc2CN1C(=O)c1ccc(Cl)s1)c1ccc(N2CCOCC2=O)cc1` showed an IC50 in experiment [1] of 36 µM. Still for that read-out and setting: for `CCN(C(=O)[C@@H]1Cc2ccccc2CN1C(=O)OCc1ccccc1)c1ccc(N2CCCCC2=O)cc1` the value was 20 µM.

Turning to `Cc1c(C(=O)N2Cc3ccccc3C[C@H]2C(=O)Nc2ccc(N3CCOCC3=O)cc2)sc2ccc(Cl)cc12`, the half-maximal inhibitory concentration (IC50) in experiment [1] was 5.4 µM. In addition, the 2PT in experiment [3] was 2160 µM.

Regarding `CN(C(=O)[C@@H]1Cc2ccccc2CN1C(=O)OC(C)(C)C)c1ccc(N2CCCCC2=O)cc1`, the IC50 in experiment [1] came out at 221 µM. On the same count and under the same terms, for `CN(C(=O)[C@@H]1CCCCN1C(=O)c1ccc(Cl)s1)c1ccc(N2CCCCC2=O)cc1` the value was 358 µM.

With `CN(C(=O)[C@@H]1Cc2ccccc2CN1C(=O)Cc1ccc(Cl)cc1)c1ccc(N2CCCCC2=O)cc1`, inhibition in experiment [1] was half-maximal at 1.3 µM (IC50). Moreover, the 2aPTT in experiment [2] worked out at 80 µM. Moreover, the 2PT in experiment [3] stood at 71 µM. The matching figures for `O=C(Nc1ccc(N2CCOCC2=O)cc1)[C@@H]1CC=CCN1C(=O)Cc1ccc(Cl)cc1`: 9 µM, 810 µM and 952 µM. Compound `COc1ccc(CCC(=O)N2Cc3ccccc3C[C@H]2C(=O)N(C)c2ccc(N3CCOCC3=O)cc2)cc1` showed a half-inhibitory concentration (IC50) in experiment [1] of 190 µM.

In turn, `COc1ccc(CCC(=O)N2Cc3ccccc3C[C@H]2C(=O)N(C)c2ccc(N3CCOCC3=O)cc2)c(OC)c1` came in with a half-inhibitory concentration (IC50) in experiment [1] greater than 500 µM.

As for `O=C(Nc1ccc(N2CCOCC2=O)cc1)[C@@H]1[C@@H]2CC[C@H](C2)N1C(=O)Cc1ccc(Cl)cc1`, the half-maximal inhibitory concentration (IC50) in experiment [1] amounted to 10 µM. Further, in experiment [3], the 2PT was 2347 µM. `CN(C(=O)[C@@H]1Cc2ccccc2CN1C(=O)Cc1ccc([N+](=O)[O-])cc1)c1ccc(N2CCCCC2=O)cc1`: half-maximal inhibition in experiment [1] (IC50) was put at 85 µM. `O=C(Nc1ccc(N2CCOCC2=O)cc1)[C@H]1CCCCN1C(=O)Cc1ccc(Cl)cc1`: the IC50 in experiment [1] came out at 23 µM. Against the preceding compound, the IC50 is about 3.7-fold lower. Same read-out and setting: for `Cc1ccc(CC(=O)N2Cc3ccccc3C[C@H]2C(=O)N(C)c2ccc(N3CCCCC3=O)cc2)cc1` the value was 14 µM; for `CN(C(=O)[C@@H]1Cc2ccccc2CN1C(=O)Cc1ccc(Cl)c(Cl)c1)c1ccc(N2CCCCC2=O)cc1`, 18 µM. Take `CN(C(=O)[C@H]1Cc2ccccc2CN1C(=O)Cc1ccc(C(F)(F)F)cc1)c1ccc(N2CCCCC2=O)cc1`: the half-inhibitory concentration (IC50) in experiment [1] came to 311 µM. The same measure, in the same setting: then `COc1ccc(CC(=O)N2Cc3ccccc3C[C@H]2C(=O)N(C)c2ccc(N3CCCCC3=O)cc2)cc1OC`, with 246 µM.

In turn, `CN(C(=O)[C@H]1Cc2ccccc2CN1C(=O)Cc1ccc(Cl)cc1)c1ccc(N2CCCCC2=O)cc1` gave a concentration for half-maximal inhibition (IC50) in experiment [1] of 0.9 µM. This IC50 is about 270-fold lower than that of the compound before. As for `CN(C(=O)[C@@H]1CCCN(C(=O)c2ccc(Cl)s2)C1)c1ccc(N2CCCCC2=O)cc1`, the concentration for half-maximal inhibition (IC50) in experiment [1] was 69 µM. Against the preceding compound, the IC50 is about 77-fold higher.

As to `O=C(Nc1ccc(N2CCCCC2=O)cc1)[C@@H]1Cc2ccccc2CN1C(=O)OCc1ccccc1`, it took 9.9 µM to reach half-maximal inhibition in experiment [1] (IC50). Still for that read-out and setting: then `CN(C(=O)[C@@H]1Cc2ccccc2CN1C(=O)c1ccc(Cl)s1)c1ccc(N2CCCCC2=O)cc1`, with 56 µM. In turn, `CN(C(=O)[C@H]1CCCN(C(=O)Cc2ccc(Cl)cc2)C1)c1ccc(N2CCCCC2=O)cc1` yielded a half-maximal inhibitory concentration (IC50) in experiment [1] of 371 µM. Against the preceding compound, the IC50 is about 6.6-fold higher. The same measure, in the same setting: then `CCN(C(=O)[C@@H]1Cc2ccccc2CN1C(=O)OCc1ccccc1)c1ccc(N2CCOCC2=O)cc1`, with 19 µM; and `CC(C)N(C(=O)[C@@H]1Cc2ccccc2CN1C(=O)OCc1ccccc1)c1ccc(N2CCCCC2=O)cc1`, with 19 µM; and `CC(=O)N1CCN(c2ccc(NC(=O)[C@@H]3Cc4ccccc4CN3C(=O)OCc3ccccc3)cc2)CC1`, with greater than 500 µM.

In experiment [1], `COc1cc2c(cc1OC)CN(C(=O)Cc1ccc(Cl)cc1)[C@H](C(=O)N(C)c1ccc(N3CCCCC3=O)cc1)C2` displayed an IC50 of 7.8 µM. In experiment [1], `O=C(Nc1ccc(N2CCOCC2=O)cc1)[C@@H]1Cc2ccccc2CN1C(=O)OCc1ccccc1` came in with an IC50 of 6 µM. Further, the 2PT in experiment [3] is 1387 µM. As for `CN(C(=O)[C@@H]1Cc2ccccc2CN1C(=O)Cc1ccc(Cl)cc1)c1ccc(N2CCOCC2=O)cc1`, inhibition in experiment [1] was half-maximal at 1.1 µM (IC50). In other words, the single-digit micromolar range. For `Cc1ccc(C(=O)N2Cc3ccccc3C[C@H]2C(=O)N(C)c2ccc(N3CCCCC3=O)cc2)cc1`, the midpoint of inhibition in experiment [1], the IC50, lay at 209 µM. The same measure, in the same setting: then `CN(C(=O)[C@@H]1Cc2ccccc2CN1C(=O)OCc1ccccc1)c1ccc(N2CCOCC2=O)cc1`, with 12.8 µM; and `CN(C(=O)[C@@H]1Cc2ccccc2CN1C(=O)CCc1ncc(-c2ccc(Cl)cc2)o1)c1ccc(N2CCCCC2=O)cc1`, with 103 µM; and `CN(C(=O)[C@@H]1Cc2ccccc2CN1S(=O)(=O)Cc1ccc(Cl)cc1)c1ccc(N2CCCCC2=O)cc1`, with 151 µM. In turn, `O=C(Nc1ccc(N2CCN(C(=O)c3cccs3)CC2)cc1)[C@@H]1Cc2ccccc2CN1C(=O)OCc1ccccc1` had a 50% inhibitory concentration (IC50) in experiment [1] greater than 500 µM. Turning to `COc1ccc(C(=O)N2Cc3ccccc3C[C@H]2C(=O)N(C)c2ccc(N3CCCCC3=O)cc2)cc1`, the half-maximal inhibitory concentration (IC50) in experiment [1] came to 19 µM. In experiment [1], `CN(C(=O)[C@@H]1Cc2ccccc2CN1C(=O)c1cc(-c2ccc(Br)cc2)cs1)c1ccc(N2CCOCC2=O)cc1` displayed an IC50 greater than 500 µM. Consider `CN(C(=O)[C@H]1CCCCN1C(=O)c1ccc(Cl)s1)c1ccc(N2CCCCC2=O)cc1`, for which the IC50 in experiment [1] stood at 99 µM. For the compound `CN(C(=O)[C@@H]1Cc2ccccc2CN1C(=O)c1cccs1)c1ccc(N2CCCCC2=O)cc1`, half-maximal inhibition in experiment [1] (IC50) was put at 42 µM. In experiment [1], `CN(C(=O)[C@H](Cc1ccccc1)NC(=O)Cc1ccc(Cl)cc1)c1ccc(N2CCCCC2=O)cc1` gave an IC50 of 54 µM.
